TAAR1 agonist: human TAAR1 agonism. actives 0.99% (n = 360,000). CHO RD-HGA16 TAAR1, Fluo-8 calcium fluorescence; vehicle wells 0%, saturating PEA agonist 100%. activation, % at 3 µM. Q96RJ0. AID 624467;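 active = activation above the mean activation of all test compounds in the run plus 3 SD, cut at about 38% in these data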
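Assay system – CHO-derived RD-HGA16 cells with stable Gα16 and human TAAR1 · Compound dosing – one-point dosing at 3 µM (nominal) · Incubation – 17-24 h seeding, 75 min 37 °C dye, 30 min RT · Measured by – kinetic Fluo-8 calcium fluorescence · Control set – DMSO vehicle as 0%, PEA at EC100 as 100% · Repeats – single well for each compound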
CHRM1 PAM: potentiates human M1 receptor response to acetylcholine | CHO-K1 hM1, Fluo-8 calcium fluorescence, ACh EC20; 0% = ACh EC20, 100% = maximal ACh | AID 588819 | actives 0.088% (n = 360,000) | P11229 | activation, % at 3 µM; in the data active = activation above about 19%, passing the limit was not always enough
Target sequence (P11229 whole entry, looked up): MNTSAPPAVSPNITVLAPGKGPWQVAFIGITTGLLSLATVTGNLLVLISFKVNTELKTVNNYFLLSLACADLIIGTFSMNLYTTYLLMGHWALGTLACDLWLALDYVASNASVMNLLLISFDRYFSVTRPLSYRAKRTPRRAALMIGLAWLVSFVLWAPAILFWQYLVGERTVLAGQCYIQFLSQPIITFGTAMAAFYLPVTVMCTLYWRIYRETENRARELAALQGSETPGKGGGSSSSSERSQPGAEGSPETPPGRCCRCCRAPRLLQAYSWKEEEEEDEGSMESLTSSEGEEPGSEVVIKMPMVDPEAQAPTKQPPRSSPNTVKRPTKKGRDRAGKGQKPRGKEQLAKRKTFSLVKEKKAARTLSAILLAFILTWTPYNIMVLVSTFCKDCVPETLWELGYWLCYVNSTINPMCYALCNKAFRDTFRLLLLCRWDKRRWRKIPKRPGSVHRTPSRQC
CHRM1 agonist: human M1 muscarinic receptor agonism; CHO-K1 hM1, Fluo-8 calcium fluorescence, agonist mode; 0% DMSO, 100% acetylcholine EC100; activation, % at 3 µM; actives 0.33% (n = 360,000); AID 588814;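 active = activation above the run's mean compound activation plus 3 SD, cut at about 16% in these data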;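 note: peak over basal fluorescence ratio within a 140 s kinetic read after compound addition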
TAAR1 antagonist: human TAAR1 antagonism; CHO RD-HGA16 TAAR1, Fluo-8 calcium fluorescence, antagonist; actives 1.5% (n = 360,000); AID 624466; inhibition, % at 3 µM;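 active = inhibition above a per-plate cutoff, the mean inhibition of test compounds on that plate plus 3 SD, cut at about 49% in these data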
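Assay system: CHO-derived RD-HGA16 cells stably expressing human TAAR1 plus Gα16. Timing: 140 s kinetic read after compound, 140 s after agonist. Technique: kinetic Fluo-8 calcium fluorescence measurement. Measure: % inhibition of agonist calcium response.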
CHRM1 antagonist: antagonists of human M1 muscarinic receptor; CHO-K1 hM1, Fluo-8 calcium fluorescence, ACh EC80 antagonist; inhibition, % at 3 µM; actives 1.3% (n = 360,000); AID 588852;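 active = percent inhibition above its own plate's cutoff, namely the mean of that plate's compound wells plus 3 SD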;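 note: peak over basal fluorescence ratio during 140 s after agonist addition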
TAAR1 ag conf: human TAAR1 agonism, confirmed. shares compounds with TAAR1 agonist. activation, % at 3 µM. CHO RD-HGA16 TAAR1, Fluo-8 calcium fluorescence; scaled: DMSO 0%, maximal phenethylamine 100%. actives 82% (n = 2,400);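 active = activation above a cutoff set at the run's mean compound activation plus 3 SD, cut at about 39% in these data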
Ga16 ag counter: nonselective agonist in parental cells, TAAR1 agonist counter-screen; activation, % at 3 µM; actives 50% (n = 2,400); AID 651787; shares compounds with TAAR1 agonist; CHO-Ga16 parental, Fluo-8 calcium fluorescence; normalized to maximal ATP response, DMSO zero;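 active = activation above the run cutoff, the mean activation over all tested wells plus 3 SD, cut at about 12% in these data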
TAAR1 desens: human TAAR1 agonist that also desensitizes the receptor; shares compounds with TAAR1 agonist; CHO RD-HGA16 hTAAR1, Fluo-8 calcium, beta-PEA response inhibition; inhibition, % at 3 µM; actives 46% (n = 2,400);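 active = inhibition above the run cutoff, the mean inhibition of all test compounds plus 3 SD, cut at about 49% in these data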;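 note: beta-PEA stimulus applied at its EC80; loss of beta-PEA calcium signal after compound pretreatment read as receptor desensitization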
Ga16 nonsel ant: nonselective Ga16 antagonism, counter-screen; shares compounds with TAAR1 agonist; CHO-Ga16 ATP-induced calcium, Fluo-8 fluorescence; inhibition, % at 3 µM; actives 39% (n = 2,400);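 active = inhibition above the plate's mean compound inhibition plus 3 SD, computed per plate, cut at about 22% in these data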
Large screens that a line does not name were inactive (follow-up assays come after a bar, where shown). Compounds with a hit are over-represented: about 3.4% of the library has one in this group of screens.

O=C(Nc1ccccc1C(=O)O)c1cc(S(=O)(=O)N2CCOCC2)c(Br)s1	none
CCN(CC)CCc1c(C)[nH]c(C(=O)OCc2ccccc2)c1C	TAAR1 agonist 71 | TAAR1 ag conf 73 | Ga16 ag counter inactive | TAAR1 desens 74 | Ga16 nonsel ant inactive
Cc1ccc(SCC(=O)Nc2ccc(N3CCN(C)CC3)c(F)c2)c(C)c1	TAAR1 agonist 60, TAAR1 antagonist 52, CHRM1 antagonist 30 | TAAR1 ag conf 80 | Ga16 ag counter inactive | TAAR1 desens 75 | Ga16 nonsel ant inactive
C=C(C)C(=O)Oc1ccc(N=Nc2ccc(C)cc2)ccc1=O	none
CC1(c2ccc(OC(F)F)cc2)NC(=O)N(CC(=O)Nc2ccc(Cl)cc2F)C1=O (stereo unspecified)	TAAR1 agonist 95.6, CHRM1 agonist 16.6, TAAR1 antagonist 55.0 | TAAR1 ag conf 91.0 | Ga16 ag counter 46.8 | TAAR1 desens 53.4 | Ga16 nonsel ant 43.2
CC(C)n1c(SCC(=O)Nc2ccccc2N2CCOCC2)nc2c1c(=O)n(C)c(=O)n2C	none
c1ccc(CCNCc2cccs2)nc1	TAAR1 agonist 52 | TAAR1 ag conf 66 | Ga16 ag counter inactive | TAAR1 desens inactive | Ga16 nonsel ant inactive
O=C(NCc1cccnc1)c1ccc(NC(=O)c2ccc(Br)cc2)cc1	TAAR1 agonist 57 | TAAR1 ag conf 58 | Ga16 ag counter inactive | TAAR1 desens inactive | Ga16 nonsel ant inactive
CCn1cc(C(=O)O)c(=O)c2cc(F)c(N/N=C/c3ccccc3)cc21	TAAR1 agonist 56, TAAR1 antagonist 70 | TAAR1 ag conf 82 | Ga16 ag counter inactive | TAAR1 desens 85 | Ga16 nonsel ant inactive
Cc1ccc(C(=O)Nc2ccc(Br)cc2)cc1S(=O)(=O)Nc1ccccn1	TAAR1 agonist 66 | TAAR1 ag conf inactive | Ga16 ag counter inactive | TAAR1 desens inactive | Ga16 nonsel ant inactive
Cc1ccccc1-c1ccc2c(c1)[C@@H]1C[C@H]3[C@@H](CN1CC2)[C@H](C)ON3C	none (no result: CHRM1 PAM, CHRM1 agonist, CHRM1 antagonist)
CCCCNC(=O)CSc1nc2ccc(N3CCOCC3)cc2c(=O)n1CCc1ccccc1	none
CC(C)NC(=O)OC[C@H]1O[C@H](C#Cc2ccc(C(C)(C)C)cc2)C=C[C@H]1O	none (no result: CHRM1 PAM, CHRM1 agonist, CHRM1 antagonist)
N#Cc1[nH]nc2nc[nH]c(=O)c12	none (no result: CHRM1 PAM, CHRM1 agonist, CHRM1 antagonist)
COc1ccc(-c2nc3c(Cl)cc(C(F)(F)F)cn3c2Cc2ccsc2)cc1OC	none (no result: CHRM1 PAM, CHRM1 agonist, CHRM1 antagonist)
COc1ccc(C2/C=C\CN(C(=O)C3CCCCC3)CC(=O)N2Cc2ccc(F)cc2)cc1 (stereo unspecified)	none
CC(C)CCCCCCCCc1cccc(O)c1C(=O)O	TAAR1 agonist 130, TAAR1 antagonist 98 (no result: CHRM1 PAM, CHRM1 agonist, CHRM1 antagonist) | TAAR1 ag conf 114 | Ga16 ag counter 89 | TAAR1 desens 104 | Ga16 nonsel ant 92
COc1ccccc1CCn1cnc(C)c1CC(C)C	TAAR1 agonist 76 (no result: CHRM1 PAM, CHRM1 agonist, CHRM1 antagonist) | TAAR1 ag conf 69 | Ga16 ag counter inactive | TAAR1 desens inactive | Ga16 nonsel ant inactive
CC1NC(=O)NC1CCCCCC(=O)NCCc1ccccc1 (stereo unspecified)	TAAR1 agonist 47.7 | TAAR1 ag conf 78.4 | Ga16 ag counter inactive | TAAR1 desens 74.5 | Ga16 nonsel ant inactive
O=C(NCCc1ccccc1)C(=O)NCC1OCCN1S(=O)(=O)c1ccc2c(c1)OCCO2 (stereo unspecified)	TAAR1 agonist 58 | TAAR1 ag conf 77 | Ga16 ag counter inactive | TAAR1 desens 58 | Ga16 nonsel ant inactive
CCOC(=O)C1=CCN(S(=O)(=O)c2ccc(F)cc2)C1c1ccc(Cl)cc1 (stereo unspecified)	none (no result: CHRM1 PAM, CHRM1 agonist, CHRM1 antagonist)
CCOC(=O)c1cccc(Nc2nc(-c3cccnc3)nc3ccccc23)c1	none
N#C/C(=C/C=C/c1ccccc1)C(=O)Nc1ccccc1	TAAR1 agonist 74 | TAAR1 ag conf inactive | Ga16 ag counter 25 | TAAR1 desens inactive | Ga16 nonsel ant 26
COc1ccc(N2CCN(C(=O)C3CCN(S(=O)(=O)c4ccc5c(c4)CC(C)N5C(=O)C4CC4)CC3)CC2)cc1 (stereo unspecified)	none (no result: CHRM1 PAM, CHRM1 agonist, CHRM1 antagonist)
O=C(N[C@H](Cc1ccccc1)C(=O)NC1CCCCC1)[C@H]1O[C@@H](n2ccc(=O)[nH]c2=O)[C@H](O)[C@@H]1O	none (no result: CHRM1 PAM, CHRM1 agonist, CHRM1 antagonist)
CCCCc1c(-c2ccccc2OC)ncn1Cc1ccccc1Cl	none (no result: CHRM1 PAM, CHRM1 agonist, CHRM1 antagonist)
CC(O)(C#CCN1CCOCC1)c1ccccc1 (stereo unspecified)	none
COc1cc(Cn2c3ccc(NC(=S)NCc4ccc(C)cc4)cc3c(=O)n2C)ccc1F	none
N=c1c2c(-c3ccccc3)c(-c3ccccc3)n(Cc3ccco3)c2ncn1CCCn1ccnc1	none
CCCc1cc(=O)[nH]c(SCC(=O)N2CCc3ccccc3C2)n1	TAAR1 agonist 85, TAAR1 antagonist 55 | TAAR1 ag conf 92 | Ga16 ag counter inactive | TAAR1 desens inactive | Ga16 nonsel ant inactive
Cc1ccc(SC/C(O)=C(\C#N)c2nc3ccccc3n2C)cc1	TAAR1 agonist 52, TAAR1 antagonist 56 | TAAR1 ag conf inactive | Ga16 ag counter 51 | TAAR1 desens inactive | Ga16 nonsel ant 53
CS(=O)(=O)c1ccc(Nc2nc(C(N)Cc3ccccc3)cs2)cc1 (stereo unspecified)	TAAR1 agonist 47 | TAAR1 ag conf 75 | Ga16 ag counter inactive | TAAR1 desens inactive | Ga16 nonsel ant inactive
Cc1sc(NC(=O)c2ccco2)c(C(c2cccnc2)N2CCC(C)CC2)c1C (stereo unspecified)	TAAR1 agonist 62 | TAAR1 ag conf 54 | Ga16 ag counter 22 | TAAR1 desens inactive | Ga16 nonsel ant 23
OC(COc1ccccc1)CN1CCN(C(c2ccccc2)c2ccccc2)CC1 (stereo unspecified)	none
CCn1c(C)nc2cc(C(=O)NNC(=S)Nc3ccc(Cl)cc3)ccc21	TAAR1 agonist 54 | TAAR1 ag conf 61 | Ga16 ag counter inactive | TAAR1 desens inactive | Ga16 nonsel ant inactive
COc1ccc(-c2cc(NC(C)=O)c3ncc(-c4ccc(OC)c(OC)c4)n3c2)c(OC)c1	none
COc1ccc(-c2cc(NC(C)=O)c3ncc(-c4cccc(C(F)(F)F)c4)n3c2)c(OC)c1	none
CC1(c2ccc([N+](=O)[O-])cc2)NC(=O)N(CC(=O)c2ccc3c(c2)OCO3)C1=O (stereo unspecified)	TAAR1 agonist 90, CHRM1 agonist 37 | TAAR1 ag conf 117 | Ga16 ag counter 70 | TAAR1 desens 76 | Ga16 nonsel ant 37

Screens as filed in PubChem BioAssay.
